The first assay has as its system Hepatitis C virus. Put plainly: Antiviral activity against Hepatitis C virus assessed as inhibition of viral replication after 24 hrs by cell based luciferase reporter gene assay. It counts as functional, organism-based. Conditions: Hepacivirus hominis, 72 h, in the assay text read “after 3 days” for “after 24 hrs”. The gist of the method: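 Subgenomic HCV RNA replicon cells carrying luciferase (LucNeo#2), maintained in DMEM with 10% FBS, antibiotics and 1 mg/ml geneticin. Seeded at 50,000 cells/ml without geneticin and incubated 24 h. Medium then replaced with medium containing serial compound dilutions for 3 days. Cells washed with PBS and lysed for 10 min; luciferase activity in the lysate read by luminometer.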
For orientation: A reporter such as luciferase makes a cellular process visible.
As a reminder, the EC50 is the concentration needed to bring the measured effect to its halfway point. Turning to `CCCCn1c(=O)c2ccccc2c2cc(C(O)(C(F)(F)F)C(F)(F)F)cc(C)c21`, the EC50 was found to be 2.1 µM. On the same count and under the same terms, with `CCCCn1c(=O)c2ccccc2c2c(OC)c(C(O)(C(F)(F)F)C(F)(F)F)c3c(c21)OCO3` the figure was 9.8 µM. On the same count and under the same terms, the value for `CCCCn1c(=O)c2ccccc2c2cc(C(O)(C(F)(F)F)C(F)(F)F)c(OC)c(OC)c21` was 2.6 µM; that for `CCCCn1c(=O)c2cc(OC)ccc2c2c(OC)c(C(O)(C(F)(F)F)C(F)(F)F)cc(OC)c21` was 6.1 µM; that for `CCCCn1c(=O)c2c(OC)cccc2c2cc(C(O)(C(F)(F)F)C(F)(F)F)ccc21` was 9.96 µM. Still for that read-out and setting: with `O=c1c2ccccc2c2cc(C(O)(C(F)(F)F)C(F)(F)F)ccc2n1Cc1ccc2ccccc2c1` the figure was 8.8 µM; with `CCCCn1c(=O)c2cc(OC)ccc2c2c(OC)c(C(O)(C(F)(F)F)C(F)(F)F)c3c(c21)OCO3`, 12 µM; with `CCCCn1c(=O)c2cc(OC)ccc2c2cc(C(O)(C(F)(F)F)C(F)(F)F)c(OC)c(OC)c21`, 1.8 µM.

With `CCCCn1c(=O)c2ccccc2c2cc(C(O)(C(F)(F)F)C(F)(F)F)c3c(c21)OCO3`, the EC50 was determined as 0.29 µM. On the same count and under the same terms, with `CCCCn1c(=O)c2ccccc2c2c(OC)c(C(O)(C(F)(F)F)C(F)(F)F)cc(OC)c21` the figure was 5.7 µM. Same read-out and setting: with `CCCCn1c(=O)c2ccc(OC)cc2c2cc(C(O)(C(F)(F)F)C(F)(F)F)ccc21` the figure was 16.6 µM.

For the compound `CCCCn1c(=O)c2cccc(OC)c2c2cc(C(O)(C(F)(F)F)C(F)(F)F)ccc21`, the EC50 was determined as 5 µM. On the same count and under the same terms, with `CCCCn1c(=O)c2ccccc2c2cc(C(O)(C(F)(F)F)C(F)(F)F)c(OC)cc21` the figure was 3.4 µM.

As to `CCCCn1c(=O)c2ccccc2c2cc(C(O)(C(F)(F)F)C(F)(F)F)cc(F)c21`, the EC50 stood at 2.4 µM.

Regarding `CCCCn1c(=O)c2ccccc2c2c(OC)c(C(O)(C(F)(F)F)C(F)(F)F)ccc21`, the EC50 was 7.2 µM.

In the case of `CCCCn1c(=O)c2cc(OC)ccc2c2cc(C(O)(C(F)(F)F)C(F)(F)F)cc(OC)c21`, the EC50 turned out to be 0.51 µM. For `CCCCn1c(=O)c2ccccc2c2cc(C(O)(C(F)(F)F)C(F)(F)F)c(F)cc21`, the EC50 was 5.3 µM.

Turning to `CCCCn1c(=O)c2cc3c(cc2c2cc(C(O)(C(F)(F)F)C(F)(F)F)c4c(c21)OCO4)OCO3`, the EC50 came to 1.73 µM.

`COCCn1c(=O)c2ccccc2c2cc(C(O)(C(F)(F)F)C(F)(F)F)ccc21`: the EC50 came out at 5.4 µM. Still for that read-out and setting: the value for `CCCCn1c(=O)c2cc3c(cc2c2cc(C(O)(C(F)(F)F)C(F)(F)F)ccc21)OCO3` was 2.3 µM; that for `CCCCn1c(=O)c2cc(OC)ccc2c2cc(C(O)(C(F)(F)F)C(F)(F)F)ccc21` was 0.98 µM; that for `CCCCn1c(=O)c2ccccc2c2cc(C(O)(C(F)(F)F)C(F)(F)F)cc(OC)c21` was 1.1 µM. On the same count and under the same terms, the value for `CCCCn1c(=O)c2ccccc2c2cc(C(O)(C(F)(F)F)C(F)(F)F)c(C)cc21` was 5.6 µM. On to `CCCCn1c(=O)c2cc(OC)ccc2c2cc(C(O)(C(F)(F)F)C(F)(F)F)c3c(c21)OCO3`, for which the EC50 amounted to 0.05 µM. Still for that read-out and setting: with `CCCCn1c(=O)c2cc(OC)ccc2c2cc(C(O)(C(F)(F)F)C(F)(F)F)c(OC)cc21` the figure was 0.18 µM. For the compound `CCCCn1c(=O)c2ccccc2c2cc(C(O)(C(F)(F)F)C(F)(F)F)ccc21`, the EC50 is 3.2 µM.

Another assay concerns Bovine viral diarrhea virus 1. The experiment in a line: Antiviral activity against Bovine viral diarrhea virus assessed as inhibition of viral replication after 24 hrs by cell based luciferase reporter gene assay. Conditions: Bovine viral diarrhea virus isolates and strains. The format is functional, organism-based.
With `Cc1ncc2c3ccccc3n(C)c2c1C`, the EC50 turned out to be 0.0035 µM.

The values are drawn from ChEMBL document CHEMBL1765008, “Fused heterocyclic amido compounds as anti-hepatitis C virus agents” (Bioorg Med Chem, 2011).
